Experimental data taken from ChEMBL document CHEMBL3098112, “Synthesis and evaluation of spiroisoxazoline oxindoles as anticancer agents” (Bioorg Med Chem, 2014).
The source made the active and inactive calls. The calls are words filed in the database; no cut-off is given here.

Assays:
SW-620 = assay: Antiproliferative activity against human SW620 cells expressing p53 mutant after 24 hrs by MTS assay; assay type: functional; details: SW-620, 24 h
Summary of the method: (§1)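 Cells plated (1×10^5 cells/mL) and treated about 24 h later with compounds in DMSO diluted in medium, 0.5 to 200 µM; viability read 24 h after treatment by MTS, absorbance 490 nm. GI50 from non-linear regression; mean ± SEM of three independent experiments. HCT116 and SW620 in McCoy's 5A, HepG2 in DMEM, all with 10% FBS, 37 °C, 5% CO2.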

HCT-116 [1] = assay: Antiproliferative activity against p53-deficient human HCT116 cells after 24 hrs by MTS assay; assay type: functional; details: HCT-116, 24 h; summary of the method: as §1
HCT-116 [2] = assay: Antiproliferative activity against human HCT116 cells expressing p53 after 24 hrs by MTS assay; assay type: functional; details: HCT-116, 24 h; summary of the method: as §1
HepG2 = assay: Antiproliferative activity against human HepG2 cells after 24 hrs by MTS assay; assay type: functional; details: HepG2, 24 h; summary of the method: as §1
[3] = biological target: T1, Tumour suppressor p53/oncoprotein Mdm2 (Homo sapiens) (UniProt P04637+Q00987); assay: Inhibition of p53-MDM2 (unknown origin) interaction expressed in p53-deficient human HCT116 cells at 10 to 50 uM after 24 hrs by BiFC-based FACS flow cytometric analysis; assay type: cell-based; details: HCT-116
Summary of the method: (§2)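 HCT116 p53-/- cells co-transfected with V1-p53/MDM2-V2 BiFC plasmids (1 µg each, Lipofectamine 2000). Medium replaced 4–6 h post-transfection and compounds in DMSO added. Cells harvested at 24 h with accutase, resuspended in PBS, and complementation fluorescence measured by flow cytometry; n = 3.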

[4] = biological target: T1, Tumour suppressor p53/oncoprotein Mdm2 (Homo sapiens); assay: Inhibition of p53-MDM2 (unknown origin) interaction expressed in p53-deficient human HCT116 cells at 25 to 50 uM after 24 hrs by BiFC-based FACS flow cytometric analysis; assay type: cell-based; details: HCT-116; summary of the method: as §2
HCT-116 [5] = assay: Induction of apoptosis in p53-deficient human HCT116 cells assessed as increase in PARP cleavage after 24 hrs by Western blotting analysis; assay type: functional, cell-based; details: in the assay text read “p53 wild-type” for “p53-deficient”
HCT-116 [6] = assay: Induction of apoptosis in p53-deficient human HCT116 cells assessed as caspase 3 activation after 24 hrs by Western blotting analysis; assay type: functional, cell-based; details: in the assay text read “p53 wild-type” for “p53-deficient”
Summary of the method: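 HCT116 p53-/- cells seeded at 3×10^5 cells/mL and exposed to vehicle or compound at 25 and 50 µM for 24 h. Whole-cell extracts (60–80 µg) run on 8% and 14% SDS-PAGE and immunoblotted for caspase-3 or PARP-1/2. Bands quantified by densitometry and normalized to β-actin; three independent experiments.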

[7] = Half life in Sprague-Dawley rat liver microsomes by HPLC analysis in presence of NADPH-regenerating system; assay type: ADME
Summary of the method: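 Male Sprague–Dawley pooled liver microsomes in potassium phosphate pH 7.4 with NADPH regenerating system, preincubated 5 min at 37 °C. Reaction started with 4 µL of 10^-3 M DMSO stock. Aliquots quenched in acetonitrile, centrifuged, and supernatant analysed by RP-18 HPLC at 260 nm for half-life.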

Plasma = assay: Metabolic stability in human plasma up to 72 hrs by HPLC analysis; assay type: ADME, cell-free
[8] = Chemical stability in phosphate buffer at pH 7.4 up to 72 hrs by HPLC analysis; assay type: physicochemical; details: pH 7.4, 72 h
Summary of the method: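 12.5 µL of 10^-2 M DMSO stock added to 2.5 mL potassium phosphate buffer (pH 7.4, 0.5 M) at 37 °C; aliquots taken at intervals into acetonitrile and analysed by RP-18 HPLC (acetonitrile/water 70:30, 1 mL/min, UV 260 nm, 25 °C) over 72 h.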

T1 sequence (P04637 whole entry, looked up): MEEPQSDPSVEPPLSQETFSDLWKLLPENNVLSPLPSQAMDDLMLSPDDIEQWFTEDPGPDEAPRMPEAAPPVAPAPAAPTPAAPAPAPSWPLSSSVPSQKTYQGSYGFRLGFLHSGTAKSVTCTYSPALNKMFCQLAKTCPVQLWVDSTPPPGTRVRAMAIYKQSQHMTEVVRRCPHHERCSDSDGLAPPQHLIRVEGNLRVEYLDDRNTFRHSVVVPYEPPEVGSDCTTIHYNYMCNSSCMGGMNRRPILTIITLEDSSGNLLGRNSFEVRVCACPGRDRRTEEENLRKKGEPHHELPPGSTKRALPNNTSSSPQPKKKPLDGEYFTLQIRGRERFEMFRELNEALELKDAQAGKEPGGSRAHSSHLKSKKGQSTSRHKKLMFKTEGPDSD
T1 sequence (Q00987 whole entry, looked up): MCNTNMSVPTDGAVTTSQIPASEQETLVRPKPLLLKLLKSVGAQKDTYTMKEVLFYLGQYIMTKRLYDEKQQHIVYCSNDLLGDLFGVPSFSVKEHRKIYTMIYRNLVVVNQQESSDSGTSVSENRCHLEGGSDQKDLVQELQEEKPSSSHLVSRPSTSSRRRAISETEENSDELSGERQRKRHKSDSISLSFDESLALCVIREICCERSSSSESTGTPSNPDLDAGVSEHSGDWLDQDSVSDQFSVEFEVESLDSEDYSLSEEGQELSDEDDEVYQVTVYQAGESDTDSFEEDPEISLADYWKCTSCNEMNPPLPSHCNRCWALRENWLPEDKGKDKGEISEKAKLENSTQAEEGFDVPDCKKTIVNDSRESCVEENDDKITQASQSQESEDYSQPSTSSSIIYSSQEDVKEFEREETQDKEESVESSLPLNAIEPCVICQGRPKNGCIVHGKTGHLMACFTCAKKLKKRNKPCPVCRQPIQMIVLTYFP

Compound	GI50 (SW-620)	GI50 (HCT-116 [1])	GI50 (HCT-116 [2])	GI50 (HepG2)	also measured
COc1ccc([C@@H]2C(c3ccccc3)=NO[C@@]23C(=O)N(C)c2ccccc23)cc1 (relative stereo)	–	–	–	> 100 µM	–
COc1ccc(C2=NO[C@@]3(C(=O)Nc4c(Cl)cccc43)[C@@H]2c2ccccc2)cc1 (relative stereo)	–	–	–	55.8 µM	–
O=C1Nc2ccc([N+](=O)[O-])cc2[C@]12ON=C(c1ccccc1)[C@H]2c1ccccc1 (relative stereo)	–	–	–	83.6 µM	–
COc1ccc(C2=NO[C@@]3(C(=O)Nc4ccc([N+](=O)[O-])cc43)[C@@H]2c2ccccc2)cc1 (relative stereo)	–	–	–	53.1 µM	–
COc1ccc(C2=N[C@@H](c3ccc(Cl)cc3)[C@@H](c3ccc(Cl)cc3)N2C(=O)N2CCNC(=O)C2)c(OC(C)C)c1 [NUTLIN-3]	–	52.3 µM	–	51.3 µM	–
O=C1Nc2c(Cl)cccc2[C@]12ON=C(c1ccc([N+](=O)[O-])cc1)[C@H]2c1ccccc1 (relative stereo)	–	–	–	55.5 µM	–
COc1ccc(C2=NO[C@@]3(C(=O)Nc4cc(Cl)ccc43)[C@@H]2c2ccc(OC)cc2)cc1 (relative stereo)	–	–	–	> 100 µM	–
COc1ccc([C@@H]2C(c3ccccc3)=NO[C@@]23C(=O)Nc2ccccc23)cc1 (relative stereo)	–	–	–	> 100 µM	–
O=C1Nc2ccccc2[C@]12ON=C(c1ccc([N+](=O)[O-])cc1)[C@H]2c1ccccc1 (relative stereo)	–	–	–	52.1 µM	–
COc1ccc(C2=NO[C@@]3(C(=O)Nc4ccccc43)[C@@H]2c2ccccc2)cc1 (relative stereo)	–	–	–	77.8 µM	–
O=C1Nc2ccccc2[C@]12ON=C(c1ccccc1)[C@H]2c1ccccc1 (relative stereo)	–	–	–	> 100 µM	–
COc1ccc(C2=NO[C@@]3(C(=O)Nc4ccccc43)[C@@H]2c2ccc(OC)cc2)cc1 (relative stereo)	–	–	–	> 100 µM	–

Stronger by GI50 (HepG2), values ahead:

GI50 (SW-620)	GI50 (HCT-116 [1])	GI50 (HCT-116 [2])	GI50 (HepG2)	Compound	also measured
39.6 µM	40.6 µM	35 µM	32.8 µM	O=C1Nc2cc(Br)ccc2[C@]12ON=C(c1ccccc1)[C@H]2c1ccccc1 (relative stereo)	–
36.7 µM	35.6 µM	30.5 µM	35.7 µM	COc1ccccc1C1=NO[C@@]2(C(=O)Nc3cc(Cl)ccc32)[C@@H]1c1ccccc1 (relative stereo)	–
48.9 µM	48.2 µM	39.8 µM	37.1 µM	O=C1Nc2cc(Cl)ccc2[C@]12ON=C(c1ccccc1)[C@H]2c1ccccc1 (relative stereo)	inhibition [3]: Active
31.6 µM	30.6 µM	26.6 µM	29.1 µM	Cc1ccc(C2=NO[C@@]3(C(=O)Nc4cc(Cl)ccc43)[C@@H]2c2ccccc2)cc1 (relative stereo)	inhibition [4]: Active; Activity (HCT-116 [5]): Dose-dependent effect; Activity (HCT-116 [6]): Dose-dependent effect
33.5 µM	39 µM	32.4 µM	33.8 µM	O=C1Nc2cc(Cl)ccc2[C@]12ON=C(c1ccc([N+](=O)[O-])cc1)[C@H]2c1ccccc1 (relative stereo)	–
40.4 µM	39 µM	33.4 µM	31.7 µM	COc1ccc(C2=NO[C@@]3(C(=O)Nc4cc(Br)ccc43)[C@@H]2c2ccccc2)cc1 (relative stereo)	half-life [7]: 3.62 h; Stability (Plasma): Stable; Stability [8]: Stable
53.2 µM	40.1 µM	34.7 µM	38.1 µM	COc1ccc(C2=NO[C@@]3(C(=O)Nc4cc(Cl)ccc43)[C@@H]2c2ccccc2)cc1 (relative stereo)	inhibition [4]: Active; half-life [7]: 3.15 h; Stability (Plasma): Stable; Stability [8]: Stable; Activity (HCT-116 [5]): Dose-dependent effect; Activity (HCT-116 [6]): Dose-dependent effect
